From ChEMBL document CHEMBL3421608, “Discovery and optimization of a novel series of Dyrk1B kinase inhibitors to explore a MEK resistance hypothesis” (J Med Chem, 2015)
Values after ≈ are worked out from the molar mass of the structure shown. Active and inactive are the calls of the source. The calls are words filed in the database; no cut-off is given here.

Key:
[1] = biological target: T1, Dual specificity tyrosine-phosphorylation-regulated kinase 1B (Homo sapiens, UniProt Q9Y463); assay: Inhibition of recombinant Dyrk1B (unknown origin) using FITC-Asp-His-Thr-Gly-Phe-Leu-Thr-Glu-Tyr-Val-Ala-Thr-Arg-NH2 as substrate after 60 mins
T1 sequence (Q9Y463 whole entry): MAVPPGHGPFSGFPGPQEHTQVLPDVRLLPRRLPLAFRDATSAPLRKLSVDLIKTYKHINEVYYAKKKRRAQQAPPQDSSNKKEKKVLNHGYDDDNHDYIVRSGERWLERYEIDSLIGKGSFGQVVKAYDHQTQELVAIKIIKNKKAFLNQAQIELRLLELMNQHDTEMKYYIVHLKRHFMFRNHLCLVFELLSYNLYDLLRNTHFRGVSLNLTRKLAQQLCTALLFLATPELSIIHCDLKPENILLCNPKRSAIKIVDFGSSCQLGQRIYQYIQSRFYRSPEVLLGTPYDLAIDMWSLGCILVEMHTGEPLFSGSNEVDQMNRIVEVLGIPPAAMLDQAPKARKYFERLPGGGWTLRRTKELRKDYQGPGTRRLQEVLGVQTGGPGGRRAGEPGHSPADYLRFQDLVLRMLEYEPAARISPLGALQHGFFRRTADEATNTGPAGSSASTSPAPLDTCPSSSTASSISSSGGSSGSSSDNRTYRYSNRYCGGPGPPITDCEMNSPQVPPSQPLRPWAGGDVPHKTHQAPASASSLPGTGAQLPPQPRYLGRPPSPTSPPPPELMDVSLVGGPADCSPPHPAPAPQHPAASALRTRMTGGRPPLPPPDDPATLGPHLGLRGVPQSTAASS

[2] = biological target: Cyclin-dependent kinase 2 (Homo sapiens, UniProt P24941); assay: Inhibition of human recombinant full length C-terminal His6-tagged CDK2 expressed in baculovirus infected Sf21 insect cells using fluorescence substrate after 60 mins by caliper off-chip incubation mobility shift assay
[3] = biological target: Insulin-like growth factor 1 receptor (Homo sapiens, UniProt P08069); assay: Inhibition of human recombinant N-terminal His6-tagged IGF-1R using fluorescence substrate after 80 mins by caliper off-chip incubation mobility shift assay
Insulin-like growth factor 1 receptor, sequence (P08069 31-736 limits assumed): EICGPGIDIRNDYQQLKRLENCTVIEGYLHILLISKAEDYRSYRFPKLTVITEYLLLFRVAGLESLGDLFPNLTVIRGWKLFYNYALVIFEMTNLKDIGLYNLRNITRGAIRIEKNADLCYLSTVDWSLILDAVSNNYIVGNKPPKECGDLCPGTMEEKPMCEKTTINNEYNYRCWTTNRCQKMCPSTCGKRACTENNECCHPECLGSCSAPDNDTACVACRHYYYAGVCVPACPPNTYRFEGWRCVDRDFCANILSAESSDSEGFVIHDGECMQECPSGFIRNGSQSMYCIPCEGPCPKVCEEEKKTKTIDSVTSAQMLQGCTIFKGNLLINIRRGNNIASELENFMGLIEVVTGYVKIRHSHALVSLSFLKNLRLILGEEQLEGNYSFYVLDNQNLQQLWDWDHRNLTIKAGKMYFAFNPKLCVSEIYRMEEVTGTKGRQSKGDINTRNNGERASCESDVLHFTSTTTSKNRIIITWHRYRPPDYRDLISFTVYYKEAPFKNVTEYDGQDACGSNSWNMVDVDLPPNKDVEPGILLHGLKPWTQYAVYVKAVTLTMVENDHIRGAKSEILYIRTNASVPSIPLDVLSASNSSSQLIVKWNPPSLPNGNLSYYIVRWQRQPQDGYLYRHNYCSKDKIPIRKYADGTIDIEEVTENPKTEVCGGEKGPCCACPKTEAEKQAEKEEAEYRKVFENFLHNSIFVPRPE
Insulin-like growth factor 1 receptor, sequence (P08069 741-1367 limits assumed): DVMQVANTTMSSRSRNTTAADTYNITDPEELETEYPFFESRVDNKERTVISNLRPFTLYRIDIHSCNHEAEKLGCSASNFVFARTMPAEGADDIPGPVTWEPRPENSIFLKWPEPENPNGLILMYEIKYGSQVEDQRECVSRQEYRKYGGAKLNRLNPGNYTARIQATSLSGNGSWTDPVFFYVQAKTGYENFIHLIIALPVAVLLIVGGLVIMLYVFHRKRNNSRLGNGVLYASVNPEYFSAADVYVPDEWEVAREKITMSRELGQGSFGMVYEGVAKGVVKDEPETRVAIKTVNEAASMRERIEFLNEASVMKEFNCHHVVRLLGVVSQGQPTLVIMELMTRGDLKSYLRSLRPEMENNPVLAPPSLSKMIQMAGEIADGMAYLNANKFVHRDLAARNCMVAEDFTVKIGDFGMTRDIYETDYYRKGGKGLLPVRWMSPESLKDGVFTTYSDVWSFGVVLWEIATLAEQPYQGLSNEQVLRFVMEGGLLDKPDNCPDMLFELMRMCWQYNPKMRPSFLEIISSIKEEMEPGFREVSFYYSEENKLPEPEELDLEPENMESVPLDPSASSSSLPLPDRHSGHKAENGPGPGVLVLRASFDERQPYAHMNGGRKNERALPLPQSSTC

A-375 = assay: Cytotoxicity against human A375 cells at 1.33 uM after 72 hrs by calcein green AM/propidium iodide staining-based assay in presence of AZD6244 relative to control; format: functional, cell-based
Method in brief: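 A375 melanoma cells treated with AZD6244 with or without Dyrk1B inhibitor at 1.33 μM for 72 h. Viability by calcein green AM and propidium iodide staining; percentage of dead cells is mean and SEM of at least two separate experiments.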

[4] = biological target: T1, Dual specificity tyrosine-phosphorylation-regulated kinase 1B; assay: Inhibition of human full length C-terminal c-Myc tagged Dyrk1B phosphorylation overexpressed in monkey COS1 cells after 5 hrs by ELISA; format: cell-based, COS-1
[5] = Intrinsic clearance in Wistar Han rat hepatocytes assessed per 10^6 cells; format: ADME, cell-based, Hepatocyte; conditions: read-out: CLH
Method in brief: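 Intrinsic clearance in Wistar Han rat hepatocytes, expressed as μL/min/1 × 10⁶ cells.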

[6] = Clearance in Wistar Han rat plasma at 2 umol/kg; format: ADME, cell-free
[7] = Oral bioavailability in Wistar Han rat at 3 umol/kg; format: ADME, organism-based; conditions: in vivo
[8] = Aqueous solubility of the compound at pH 7.4; format: physicochemical; conditions: buffer

Cc1nccc(-c2cn(Cc3ccccc3)c3cnccc23)n1
IC50 [1]: 0.007 µM
IC50 [2]: 56.7 µM
IC50 [3]: > 100 µM
Activity (A-375): inactive
IC50 [4]: 0.194 µM

COc1cc(N2CCN(C)CC2)ccc1Nc1cc(-c2c[nH]c3cnccc23)ncn1
hepatocyte CLint [5]: 11 µL/min/1e6 cells
IC50 [1]: 0.001 µM
IC50 [2]: 12.3 µM
IC50 [3]: 34.1 µM
clearance [6]: 375 mL/min/kg
IC50 [4]: 0.282 µM

COc1cc(N2CCN(C)CC2)ccc1Nc1nccc(-c2c[nH]c3c(C)nccc23)n1
hepatocyte CLint [5]: < 5 µL/min/1e6 cells
IC50 [1]: 0.005 µM
IC50 [2]: 17.4 µM
IC50 [3]: 0.051 µM
bioavailability [7]: 0%
clearance [6]: 38 mL/min/kg
IC50 [4]: 0.083 µM

COc1cc(N2CCN(C(C)=O)CC2)ccc1Nc1nccc(-c2c[nH]c3cnccc23)n1
hepatocyte CLint [5]: < 1 µL/min/1e6 cells
IC50 [1]: 0.009 µM
IC50 [2]: 2 µM
IC50 [3]: 0.965 µM
clearance [6]: 137 mL/min/kg

Cc1nccc2c(-c3ccnc(-c4ccc(S(C)(=O)=O)cc4)n3)c[nH]c12
hepatocyte CLint [5]: 9 µL/min/1e6 cells
IC50 [1]: 0.014 µM
IC50 [2]: > 100 µM
IC50 [3]: > 29 µM
bioavailability [7]: 4%
clearance [6]: 24 mL/min/kg
IC50 [4]: 2.12 µM

COc1cc(N2CCN(C)CC2)ccc1Nc1nccc(-c2cn(C)c3c(C)nccc23)n1
hepatocyte CLint [5]: 6 µL/min/1e6 cells
IC50 [1]: 0.009 µM
IC50 [2]: 13.7 µM
IC50 [3]: 3.17 µM
solubility [8]: 4 µM (≈ 1.77 µg/mL)
bioavailability [7]: 14%
clearance [6]: 24 mL/min/kg
IC50 [4]: 0.168 µM

Cc1nccc(-c2c[nH]c3cnccc23)n1
IC50 [1]: 0.017 µM
IC50 [2]: 38.4 µM
IC50 [3]: > 100 µM
IC50 [4]: 3.07 µM

CN1CCN(c2ccc(Nc3ncc(Cl)c(-c4c[nH]c5cnccc45)n3)cc2)CC1
IC50 [1]: 0.025 µM
IC50 [2]: 0.02 µM
IC50 [3]: 0.03 µM

O=C(NC1CCCC1)c1ccc(-c2nccc(-c3c[nH]c4cnccc34)n2)cc1
hepatocyte CLint [5]: 32 µL/min/1e6 cells
IC50 [1]: 0.098 µM
IC50 [2]: 45.9 µM
IC50 [3]: 67.7 µM

C(=C\c1nccc(-c2c[nH]c3cnccc23)n1)/c1ccccc1
IC50 [1]: 0.007 µM
IC50 [2]: 5.18 µM
IC50 [3]: 46.9 µM
Activity (A-375): inactive
IC50 [4]: 0.192 µM

O=C(NC1CCCC1)c1ccc(-c2cc(-c3cc4c([nH]3)CCNC4=O)ccn2)cc1
IC50 [1]: 0.043 µM

COc1cc(N2CCN(C)CC2)ccc1Nc1nccc(-c2c[nH]c3cnc(C)cc23)n1
hepatocyte CLint [5]: 6 µL/min/1e6 cells
IC50 [1]: 0.004 µM
IC50 [2]: 10.5 µM
IC50 [3]: 0.072 µM

CN1CCN(c2ccc(Nc3cc(-c4c[nH]c5cnccc45)ncn3)cc2)CC1
hepatocyte CLint [5]: 13 µL/min/1e6 cells
IC50 [1]: 0.002 µM
IC50 [2]: 0.577 µM
IC50 [3]: > 100 µM
clearance [6]: 179 mL/min/kg
IC50 [4]: 0.453 µM

c1cc2c(-c3ccnc4[nH]ccc34)c[nH]c2cn1
IC50 [1]: 0.003 µM
IC50 [2]: 0.314 µM
IC50 [3]: 7.99 µM
IC50 [4]: 0.378 µM

CS(=O)(=O)c1ccc(-c2nccc(-c3c[nH]c4cnccc34)n2)cc1
hepatocyte CLint [5]: 129 µL/min/1e6 cells
IC50 [1]: 0.021 µM
IC50 [2]: 16.9 µM
IC50 [3]: > 100 µM
bioavailability [7]: 0%
IC50 [4]: 0.898 µM

COc1cc(N2CCN(C(C)=O)CC2)ccc1Nc1cc(-c2c[nH]c3cnccc23)ncn1
hepatocyte CLint [5]: 9 µL/min/1e6 cells
IC50 [1]: 0.016 µM
IC50 [2]: 14.1 µM
IC50 [3]: 40.5 µM
clearance [6]: 239 mL/min/kg

COc1cc(N2CCN(C(C)=O)CC2)ccc1Nc1cc(-c2cn(C)c3cnccc23)ncn1
hepatocyte CLint [5]: 11 µL/min/1e6 cells
IC50 [1]: 0.034 µM
IC50 [2]: 14.8 µM
IC50 [3]: > 100 µM
solubility [8]: 53 µM (≈ 24.2 µg/mL)
bioavailability [7]: 5%
clearance [6]: 16 mL/min/kg
